Screens from PubChem.
Shown are actives, neighbours in structure and some others; about 5.7% of the full set was active somewhere.
Mdm2-MdmX inh: inhibitors of human Mdm2/MdmX interaction; inhibition, % at 8 µM; SaOS-2 split-luciferase Mdm2/MdmX complementation, luminescence; O15151+Q00987; actives 3% (n = 330,000);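 active means inhibition of at least 50% at 8 µM in the primary screen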
Target sequence (O15151 whole entry, looked up): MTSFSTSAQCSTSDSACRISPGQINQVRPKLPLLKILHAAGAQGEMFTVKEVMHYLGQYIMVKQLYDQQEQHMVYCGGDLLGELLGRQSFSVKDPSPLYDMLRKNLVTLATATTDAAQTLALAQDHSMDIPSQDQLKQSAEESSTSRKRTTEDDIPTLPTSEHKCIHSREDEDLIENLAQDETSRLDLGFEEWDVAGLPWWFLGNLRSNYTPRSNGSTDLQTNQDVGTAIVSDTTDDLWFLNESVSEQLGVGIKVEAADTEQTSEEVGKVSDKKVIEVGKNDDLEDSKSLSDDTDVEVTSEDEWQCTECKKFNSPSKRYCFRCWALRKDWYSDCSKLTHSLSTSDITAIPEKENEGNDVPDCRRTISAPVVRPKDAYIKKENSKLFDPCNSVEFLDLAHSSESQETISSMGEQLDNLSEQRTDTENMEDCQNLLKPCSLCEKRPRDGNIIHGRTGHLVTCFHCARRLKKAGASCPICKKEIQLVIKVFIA
Target sequence (Q00987 whole entry, looked up): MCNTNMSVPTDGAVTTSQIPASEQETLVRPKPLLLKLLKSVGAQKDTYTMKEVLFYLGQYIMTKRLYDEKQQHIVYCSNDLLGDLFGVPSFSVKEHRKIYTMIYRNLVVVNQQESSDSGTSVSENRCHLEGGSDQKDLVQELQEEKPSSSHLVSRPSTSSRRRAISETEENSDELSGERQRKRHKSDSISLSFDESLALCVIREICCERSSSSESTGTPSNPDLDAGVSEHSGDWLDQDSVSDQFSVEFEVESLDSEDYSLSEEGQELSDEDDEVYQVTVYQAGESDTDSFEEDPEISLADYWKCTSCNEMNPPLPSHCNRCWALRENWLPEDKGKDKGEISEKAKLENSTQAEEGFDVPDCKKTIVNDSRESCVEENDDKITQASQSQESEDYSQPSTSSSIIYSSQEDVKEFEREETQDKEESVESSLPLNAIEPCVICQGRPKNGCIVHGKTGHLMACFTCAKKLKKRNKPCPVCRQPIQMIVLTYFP
SKKanGAS inh: inhibitors of SKKanGAS S. pyogenes growth in kanamycin (SK-promoter or general growth effect); BacTiter-Glo, 6 h; inhibition, % at 7.5 µM; actives 1.3% (n = 300,000); AID 1662;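 active means mean replicate score, as percent of positive control median, at least 50; inconclusive means mean below 50 but one replicate at or above 50; inactive means mean and every replicate below 50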;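 further: strain carries kanamycin resistance gene driven by streptokinase promoter and grows in 40 µg/ml kanamycin; loss of luminescence reflects streptokinase promoter inhibition or plain growth inhibition; 0% = median of DMSO wells and 100% = positive control at its reference dose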
Calb FLC: affects C. albicans growth with fluconazole; AID 1979; actives 0.57% (n = 300,000); growth inhibition, % (test concentration not listed); C. albicans CaCi-2 (fluconazole-resistant clinical isolate) + fluconazole, Alamar Blue growth, 48 h;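 active means growth inhibition above about 58% in most replicates, limit read from the data, passing the limit was not always enough; inconclusive means exactly half the replicates above a set limit; inactive means most replicates below a set limit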;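 further: all wells also contain fluconazole at 8 µg/ml as a sub-toxic cotreatment; 0% = median of DMSO wells and 100% = median of geldanamycin control wells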
CSC inhib: cancer stem cell inhibition; actives 1.1% (n = 300,000); inhibition, % at 7.5 µM; cancer stem cell-like cells viability, luminescence; in the data active means inhibition above about 75%; inconclusive means no clear call, values can overlap the other calls; tested in HMLE shEcad cells
Beta apoptosis: blocks beta cell apoptosis; INS-1E cytokine-induced death, ATP luminescence, 48 h; percent of positive-control rescue, neutral wells zero; AID 435005; actives 0.8% (n = 300,000); protection from apoptosis, % (concentration not given with the values);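 active means Every replicate reaches about 75%, or at least half do and their mean reaches it too, limit read from the data; inconclusive means At least half of replicates reach the limit but their mean does not; inactive means Under half of replicates reach the limit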;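 further: 0% = cytokine-treated negative control wells and 100% = positive control rescue; higher means more ATP so stronger rescue from cytokine killing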
T cruzi inh: blocks replication of Trypanosoma cruzi. T. cruzi beta-gal in NIH3T3, luminescence, 90 h. inhibition, % (no concentration beside the values). actives 1.4% (n = 300,000). AID 1885;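 active means mean inhibition across valid replicates above about 55%, limit read from the data; inconclusive means mean below that limit but half or more replicates reach it; inactive means mean below it, under half of replicates reach it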;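 further: signal also drops with host cell toxicity which is not excluded here; 0% = plate median of DMSO wells and 100% = zero luminescence signal; higher percent means less beta-gal luminescence so fewer parasites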
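assay system = mouse NIH/3T3 fibroblasts infected with β-gal-expressing T. cruzi Tulahuen C4 | input = 5,000 NIH/3T3 host cells per well | buffer or medium = DMEM plus 2% FBS | timing = 3 h host attachment, then at least 90 h co-culture | measured by = GalScreen luminescence, 60 min | evaluation = luminescence reflecting intracellular parasite burden, expressed as percent inhibition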
Numbers without * were called inactive; ? = inconclusive; / = no result given.

SMILES | Mdm2-MdmX inh | SKKanGAS inh | Calb FLC | CSC inhib | Beta apoptosis | T cruzi inh
Cc1cc2oc(=O)cc(CN3CCN(C/C=C/c4ccccc4)CC3)c2cc1O | 42 | 7 | -30 | -7 | 12 | 55*
CC(C)(C)c1ccc(C(=O)NC(=O)COC(=O)CCS(=O)(=O)c2ccccc2)cc1 | -3 | / | / | / | -3 | /
Cc1ccc2c(c1)S/C(=C/c1ccc[n+](C)c1)N2CCO | -3 | -1 | 13 | 1 | 95* | 57*
CCOc1ccc(C(=O)NC(=S)N(Cc2ccccc2)Cc2ccccc2)cc1 | / | 98* | 10 | 28 | 18 | ?
O=C(CN(C(=O)CNC(=O)c1cccs1)c1ccccc1F)NC1CCCC1 | 6 | -2 | 30 | -33 | -2 | 2
Cc1cc(OCc2cc(C(=O)N3CCC(Oc4cccnc4)CC3)no2)cc(C)c1Cl | 3 | 6 | 7 | 77* | / | 28
O=[N+]([O-])c1ccc(Cl)c2cccnc12 | 13 | -2 | ? | -16 | 3 | -9
COc1ccccc1C(CNC(=O)C1CC(=O)N(Cc2ccccc2)C1)N1CCCC1 (stereo unspecified) | 16 | / | / | -14 | -2 | /
COc1ccc2c(c1)c(CC(=O)NCc1cc([N+](=O)[O-])ccc1O)c(C)n2C(=O)c1ccc(Cl)cc1 | 3 | 51* | -2 | 5 | 8 | -1
CNCc1ccccc1Sc1ccc(O)c(O)c1 | / | 5 | 107* | 85* | -1 | 31
COc1ccccc1N1CCN(C2CC(=O)N(c3cccc(Cl)c3)C2=O)CC1 (stereo unspecified) | 17 | 5 | -2 | -20 | 3 | -15
COC(=O)CCCC(=O)N1CCCC(C(=O)c2ccccc2SC)C1 (stereo unspecified) | 0 | -6 | 13 | -4 | 1 | -13
CCOC(=O)CC1CCCCN1C(=O)c1cc(COc2cccc3cnccc23)on1 (stereo unspecified) | 36 | -4 | -2 | 9 | 96* | -25
O=C(Nc1nc2ccccc2[nH]1)c1ccc([N+](=O)[O-])cc1 | -48 | 9 | -6 | -15 | 5 | 1
CC(=O)c1cccc(OCc2cc(C(=O)N3C[C@@H](C)O[C@@H](C)C3)no2)c1 | -30 | -1 | -5 | -10 | 0 | -8
COc1cccc(-n2cnnc2SCC(=O)NC2CC2)c1 | -19 | / | / | 15 | -4 | /
CCCc1ccc(-c2cc(N)n[nH]2)cc1 | -7 | 113* | -5 | 6 | -19 | 5
O=C(Nc1ccc(Cl)cc1)Nc1nnc(-c2ccncc2)s1 | / | 12 | 6 | 91* | 99* | -14
CCn1c(CNC(=O)C2CCCCC2)cc2cc(C)ccc21 | 16 | -1 | -1 | -11 | 6 | -11
O=C(C1CCCCCC1)N1CC[C@@H](N2CCC(O)CC2)[C@H](O)C1 | -24 | -8 | -2 | -8 | / | 5
CC(C)(C)N(NS(=O)(=O)c1ccc(F)cc1)c1ccccc1 | -12 | -1 | 3 | -5 | -7 | -12
Cc1c(CN2CCC(CO)(Cc3ccccc3)CC2)c2ccccc2n1C | 24 | -5 | -33 | 9 | -2 | 57*
CC1(C)C([N+](=O)[O-])C(c2ccc(Cl)cc2)NC(c2ccc(Cl)cc2)C1[N+](=O)[O-] (stereo unspecified) | 9 | 38 | 0 | 51 | 1 | 58*
COc1ccc2[nH]c(C(O)(Cc3cccnc3)Cc3cccnc3)cc2c1 | -15 | 1 | 20 | 3 | -1 | 57*
O=C(Nc1ncccc1O)c1cccc(S(=O)(=O)NCc2ccccc2)c1 | 16 | -15 | -22 | -8 | -4 | -10
SMILES | Mdm2-MdmX inh | SKKanGAS inh | Calb FLC | CSC inhib | Beta apoptosis | T cruzi inh
Nc1nc(-c2ccccc2)c(-c2ccccc2)s1 | 2 | 8 | 9 | 8 | / | -25
Cc1ccc(NC(=O)CSc2nc(=O)n(CCCN3CCOCC3)c3c2CCCC3)c(C)c1 | 15 | -4 | 13 | -8 | / | 3
COc1ccc(NC(=O)c2ccc(C(=O)Nc3ccc(OC)cc3OC)cc2)c(OC)c1 | -3 | 2 | ? | 3 | -2 | 2
Cc1ccc(-c2nc3c(c(=O)[nH]c(=O)n3CC(C)C)n2CC(C)C)cc1[N+](=O)[O-] | 11 | 11 | 24 | -11 | 14 | 58*
O=[N+]([O-])c1ccc(-n2nnnc2-c2ccccc2)c([N+](=O)[O-])c1 | / | -2 | 25 | 63 | -7 | 62*
Cc1cccnc1NC(=O)CSc1nnc(CNC(=O)c2cccc([N+](=O)[O-])c2)n1C | 17 | -1 | -1 | 1 | -3 | 0
O=C(O)/C=C\c1cc2c(cc1[N+](=O)[O-])OCO2 | -6 | -19 | 9 | 7 | -8 | -7
Cc1ccc(N=Nc2ccc(O)cc2)c(Br)c1 | -282 | 7 | -10 | 87* | 8 | 5
Fc1cccc2sc(Nc3nnc(-c4ccccc4)o3)nc12 | -1 | 87* | -1 | 63 | 26 | 0
Cc1ccccc1-c1nnc(SCC(=O)NC2CCS(=O)(=O)C2)n1C (stereo unspecified) | 3 | / | / | -7 | -2 | /
Cc1ccc(C)c(Cc2c(C)nc3c(C(=O)NCc4ccc5c(c4)OCO5)cnn3c2C)c1 | 10 | 14 | 3 | 78* | 11 | 68*
Cc1onc(-c2ccccc2)c1C(=O)N1CCN(S(=O)(=O)c2ccc(OC(F)(F)F)cc2)CC1 | 18 | 0 | 1 | 0 | / | 5
CCn1cc(C(=O)NCc2ccco2)c(=O)c2cc(S(=O)(=O)N3CC(C)CC(C)C3)ccc21 (stereo unspecified) | 37 | 8 | 20 | 83* | 26 | 6
CC(=O)Nc1ccc(Sc2ccccc2C(=O)O)cn1 | 2 | 0 | 10 | 4 | 3 | -14
O=C(c1cc(-c2ccco2)on1)N1CCN(c2ccccc2)CC1 | 1 | -5 | 0 | 84* | -5 | -11
CCCC(=O)NC(=S)Nc1cccc(Cl)c1N1CCCCC1 | 31 | 101* | -9 | / | 0 | 1
CCc1ccc(/C=C2\SC(=S)N(CCCC(=O)Nc3ccccc3C(=O)O)C2=O)cc1 | 17 | 66* | 70 | 30 | -16 | -13
Nc1[nH]n2c(=O)cc(-c3ccccc3)nc2c1N=Nc1ccc2c(c1)OCO2 | 34 | 56* | -5 | 68 | 8 | 0
Cc1ccc(S(=O)(=O)CNC(=S)c2ccc3ccccc3c2)cc1 | -10 | 62* | 0 | 0 | -9 | -23
CCOC(=O)c1cc(C#N)c(SC)nc1C | 5 | 1 | -6 | -4 | / | /
CCN(CC)C(=O)/C(=C/c1ccc2c(c1)OCO2)NC(=O)c1ccc(Br)cc1 | 15 | -12 | 91* | -12 | -4 | 9
O=C(O)C1C2C=CC(C2)C1C(=O)NCc1ccc(Cl)cc1Cl (stereo unspecified) | 11 | -1 | 0 | -12 | 2 | 6
Nc1ccc(Oc2cccc(Oc3ccc(N)cc3)c2)cc1 | 17 | 7 | 116* | 16 | 6 | -12
